{
  "source": "paper PMC10401071",
  "about": "(Cancer Discovery, 2023)",
  "key": {"[1]": {"test_system": "advanced or metastatic solid tumors", "test": "Antitumor activity, investigator-assessed per RECIST v1.1, PFS by Kaplan–Meier", "type": "in vivo, human", "conditions": "for duration of stable disease: WDLPS; for duration of response: partial response"}, "SJSA-1": {"test_system": "SJSA-1", "conditions": "SJSA-1 proliferation assay, in vitro; cited from earlier work"}, "[2]": {"test_system": "growth differentiation factor 15 (GDF-15)", "type": "in vivo, human", "conditions": "all dose-escalation cohorts, both arms", "summary_of_the_method": "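Blood drawn for GDF-15, a circulating downstream p53 marker measured as a target-engagement surrogate. Dosing was oral, day 1 every 21 days or days 1 and 8 every 28 days. Cycle 1 sampling: 5 min pre-dose; 1, 2, 3, 4, 5, 6 and 8 h post-dose on day 1; once on days 2, 3, 4, 5 and 8. All dose-escalation cohorts, both arms.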"}, "[3]": {"test": "Pharmacokinetic analysis of blood samples after oral brigimadlin", "type": "in vivo, human", "conditions": "for AUC(0-inf) / Cmax: oral", "summary_of_the_method": "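Oral test compound given to patients with advanced solid tumours, on day 1 of 21-day cycles or days 1 and 8 of 28-day cycles. Cycle 1 blood taken 5 min pre-dose, 1–8 h post-dose on day 1, then once on days 2, 3, 4, 5 and 8. Later cycles: pre-dose and 6 h, day 2, plus days 3 and 8 in cycle 2. Cmax and AUC by noncompartmental analysis.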"}},
  "data": [
    {"smiles": "Cc1c(C(=O)O)ccc2c3n(nc12)[C@@H]1[C@H](C3)N(CC2CC2)[C@@]2(C(=O)Nc3cc(Cl)ccc32)[C@H]1c1cccc(Cl)c1F", "note": "[brigimadlin]", "values": [
      {"measurement": "disease control rate", "setting": "[1]; 12 patients with DDLPS", "value": 75, "unit": "%"},
      {"measurement": "Complete response", "setting": "[1]; All patients (N = 54)", "value": "0 n (%)"},
      {"measurement": "Confirmed objective response", "setting": "[1]; All patients (N = 54)", "value": "6 (11.1) n (%)"},
      {"measurement": "Disease control", "setting": "[1]; All patients (N = 54)", "value": "40 (74.1) n (%)"},
      {"measurement": "Not evaluable (best overall response)", "setting": "[1]; All patients (N = 54)", "value": "3 (5.6) n (%)"},
      {"measurement": "Partial response", "setting": "[1]; All patients (N = 54)", "value": "6 (11.1) n (%)"},
      {"measurement": "Progressive disease", "setting": "[1]; All patients (N = 54)", "value": "11 (20.4) n (%)"},
      {"measurement": "Stable disease", "setting": "[1]; All patients (N = 54)", "value": "34 (63.0) n (%)"},
      {"measurement": "overall response rate", "setting": "[1]; D1D8q4w", "value": 8.0, "unit": "%"},
      {"measurement": "Complete response", "setting": "[1]; D1D8q4w (n = 25)", "value": "0 n (%)"},
      {"measurement": "Confirmed objective response", "setting": "[1]; D1D8q4w (n = 25)", "value": "2 (8.0) n (%)"},
      {"measurement": "Disease control", "setting": "[1]; D1D8q4w (n = 25)", "value": "18 (72.0) n (%)"},
      {"measurement": "Not evaluable (best overall response)", "setting": "[1]; D1D8q4w (n = 25)", "value": "2 (8.0) n (%)"},
      {"measurement": "Partial response", "setting": "[1]; D1D8q4w (n = 25)", "value": "2 (8.0) n (%)"},
      {"measurement": "Progressive disease", "setting": "[1]; D1D8q4w (n = 25)", "value": "5 (20.0) n (%)"},
      {"measurement": "Stable disease", "setting": "[1]; D1D8q4w (n = 25)", "value": "16 (64.0) n (%)"},
      {"measurement": "disease control rate", "setting": "[1]; D1D8q4w arm", "value": 72.0, "unit": "%"},
      {"measurement": "median progression-free survival (PFS)", "setting": "[1]; D1D8q4w arm, 95% CI: 3.7–18.5", "value": 8.0, "unit": "months"},
      {"measurement": "overall response rate", "setting": "[1]; D1q3w", "value": 13.8, "unit": "%"},
      {"measurement": "Complete response", "setting": "[1]; D1q3w (n = 29)", "value": "0 n (%)"},
      {"measurement": "Confirmed objective response", "setting": "[1]; D1q3w (n = 29)", "value": "4 (13.8) n (%)"},
      {"measurement": "Disease control", "setting": "[1]; D1q3w (n = 29)", "value": "22 (75.9) n (%)"},
      {"measurement": "Not evaluable (best overall response)", "setting": "[1]; D1q3w (n = 29)", "value": "1 (3.4) n (%)"},
      {"measurement": "Partial response", "setting": "[1]; D1q3w (n = 29)", "value": "4 (13.8) n (%)"},
      {"measurement": "Progressive disease", "setting": "[1]; D1q3w (n = 29)", "value": "6 (20.7) n (%)"},
      {"measurement": "Stable disease", "setting": "[1]; D1q3w (n = 29)", "value": "18 (62.1) n (%)"},
      {"measurement": "disease control rate", "setting": "[1]; D1q3w arm", "value": 75.9, "unit": "%"},
      {"measurement": "median progression-free survival (PFS)", "setting": "[1]; D1q3w arm, 95% CI: 3.0–20.7", "value": 10.6, "unit": "months"},
      {"measurement": "duration of stable disease", "setting": "[1]; one patient", "value": "> 14", "unit": "months"},
      {"measurement": "duration of stable disease", "setting": "[1]; the other two patients", "value": "~8", "unit": "months"},
      {"measurement": "disease control rate", "setting": "[1]; all 54 patients", "value": 74.1, "unit": "%"},
      {"measurement": "overall response rate", "setting": "[1]; all 54 patients, data cutoff October 24, 2022", "value": 11.1, "unit": "%"},
      {"measurement": "PFS", "setting": "[1]; all seven patients with WDLPS", "value": "> 7.5", "unit": "months"},
      {"measurement": "duration of partial response", "setting": "[1]; four WDLPS patients, ranging up to about 25 months", "value": "≥ 12", "unit": "months"},
      {"measurement": "patients achieving PFS ≥14 months", "setting": "[1]; of seven patients with WDLPS", "value": "five"},
      {"measurement": "patients achieving a partial response", "setting": "[1]; of seven patients with WDLPS", "value": "four"},
      {"measurement": "patients achieving stable disease", "setting": "[1]; of seven patients with WDLPS", "value": "three"},
      {"measurement": "patients achieving stable disease", "setting": "[1]; of the 12 patients with DDLPS", "value": "nine"},
      {"measurement": "duration of response", "setting": "[1]; one patient with MDM2-amplified intrahepatic cholangiocarcinoma", "value": "~12", "unit": "months"},
      {"measurement": "duration of response", "setting": "[1]; one patient with MDM2-amplified pancreatic cancer", "value": "> 5.5", "unit": "months"},
      {"measurement": "median progression-free survival (PFS)", "setting": "[1]; overall, preliminary analysis, 95% CI: 3.8–13.5", "value": 8.1, "unit": "months"},
      {"measurement": "disease control rate", "setting": "[1]; seven patients with WDLPS", "value": 100, "unit": "%"},
      {"measurement": "tumor reduction (partial response)", "setting": "[1]; single patient (Fig. 3A), MDM2-amplified WDLPS, 20 mg q3w, starting at cycle 2", "value": 31, "unit": "%"},
      {"measurement": "tumor reduction", "setting": "[1]; single patient (Fig. 3A), MDM2-amplified WDLPS, cycle 19, dose reduced to 10 mg", "value": 47, "unit": "%"},
      {"measurement": "tumor reduction (partial response)", "setting": "[1]; single patient (Fig. 3B), MDM2-amplified WDLPS, 80 mg D1q3w, cycle 3", "value": 32, "unit": "%"},
      {"measurement": "best tumor reduction", "setting": "[1]; single patient (Fig. 3B), MDM2-amplified WDLPS, at data cutoff", "value": 42, "unit": "%"},
      {"measurement": "time on treatment", "setting": "[1]; single patient (Fig. 3B), MDM2-amplified WDLPS, ongoing at data cutoff", "value": "more than 25 months"},
      {"measurement": "time on treatment before progressive disease", "setting": "[1]; single patient (Fig. 3D), MDM2-amplified cholangiocarcinoma", "value": 13.3, "unit": "months"},
      {"measurement": "IC50", "setting": "SJSA-1", "value": 0.012, "unit": "µM"},
      {"measurement": "growth differentiation factor 15 levels (target engagement)", "setting": "[2]", "value": "time- and dose-dependent increases"},
      {"measurement": "dose linearity of plasma exposure (Cmax and AUC0-inf)", "setting": "[3]; after the first dose, both arms, dose range 5 to 80 mg", "value": "no significant deviation from linearity"},
      {"measurement": "dose linearity of plasma exposure (Cmax and AUC0-inf)", "setting": "[3]; dose range 10 to 60 mg", "value": "no significant deviation from linearity"},
      {"measurement": "AUC(0-inf)", "setting": "[3]; human, plasma, 60 mg", "value": 121, "unit": "µM·h"},
      {"measurement": "Cmax", "setting": "[3]; human, plasma, 60 mg", "value": 2.48, "unit": "µM"},
      {"measurement": "AUC(0-inf)", "setting": "[3]; human, plasma, 80 mg", "value": 339, "unit": "µM·h"},
      {"measurement": "Cmax", "setting": "[3]; human, plasma, 80 mg", "value": 4.8, "unit": "µM"},
      {"measurement": "half-life", "setting": "[3]; human, plasma, po, half-life, patients, as summarised in Discussion", "value": "30 to 60", "unit": "h"}
    ]}
  ]
}
